# Data published in paper PMC3220788 (The Journal of steroid biochemistry and molecular biology, 2011).
# Like-named read-outs stand apart in the source and are kept apart here.
# What was measured:
# [1] = system: ERα; test: PI3K activation; assay type: cell-based; settings: COS7 ERα-GFP
# [2] = system: COS7 cells; test: PI3K activation; assay type: cell-based; settings: 10 µM, COS7 lacking ERα, ERβ and GPER
# Procedure, shortened: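 COS7 cells carry no endogenous ERα, ERβ or GPER. They are transfected with PH-mRFP1 alone (¼ the recommended amount, Lipofectamine2000), grown on coverslips and serum-starved 24 h in phenol red-free RPMI. Cells are stimulated with compounds at 10 µM, fixed in 2% PFA, and scored by confocal microscopy for nuclear translocation of the PIP3 reporter.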
# [3] = system: ERβ; settings: high concentrations (≥10 µM); cited from earlier work
# [4] = system: ERα or ERβ; settings: ERα- or ERβ-expressing cells; cited from earlier work
# [5] = molecular target: ERα/β (Homo sapiens, UniProt P03372); test: ERE-GFP reporter activation/inhibition assay in MCF-7 cells; assay type: cell-based; settings: for inhibition of E2-induced ERE response: 1 nM E2
# ERα/β, sequence (P03372 whole entry): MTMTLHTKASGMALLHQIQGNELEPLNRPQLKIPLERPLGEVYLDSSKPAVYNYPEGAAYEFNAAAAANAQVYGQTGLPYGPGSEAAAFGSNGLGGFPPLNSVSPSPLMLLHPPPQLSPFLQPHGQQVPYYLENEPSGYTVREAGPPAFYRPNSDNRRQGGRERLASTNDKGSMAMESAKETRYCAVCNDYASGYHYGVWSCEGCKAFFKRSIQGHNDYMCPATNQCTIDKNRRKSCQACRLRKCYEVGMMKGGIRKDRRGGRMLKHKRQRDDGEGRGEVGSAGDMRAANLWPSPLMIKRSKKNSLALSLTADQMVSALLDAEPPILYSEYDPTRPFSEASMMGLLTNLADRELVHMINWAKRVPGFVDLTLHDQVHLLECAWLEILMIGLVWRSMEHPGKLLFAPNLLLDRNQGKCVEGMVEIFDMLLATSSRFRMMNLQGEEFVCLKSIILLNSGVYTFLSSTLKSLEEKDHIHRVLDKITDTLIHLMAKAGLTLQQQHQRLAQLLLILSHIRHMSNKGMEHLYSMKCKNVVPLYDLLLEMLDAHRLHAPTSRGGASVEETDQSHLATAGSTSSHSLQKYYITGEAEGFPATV
# [6] = system: ERα; assay type: binding
# Procedure, shortened: (§1)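 COS7 cells are transiently transfected (Lipofectamine2000) with ERα-GFP or ERβ-GFP and serum-starved 24 h. About 5×10⁴ cells are incubated 20 min with test compound, then an equal volume of 20 nM E2-Alexa633 in saponin permeabilization buffer is added. After 10 min at RT, cells are washed in PBS/2% BSA and read by high-throughput flow cytometry.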
# [7] = system: ERβ; assay type: binding
# Procedure, shortened: as §1
# [8] = system: ERα; settings: cited from earlier work
# [9] = system: endogenous purinergic receptors; test: Calcium mobilization by ATP in SKBr3 cells; assay type: cell-based; settings: 10 µM G36, SKBr3
# Procedure, shortened: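 SKBr3 cells are loaded with 3 µM indo1-AM and 0.05% pluronic acid in HBSS for 1 h at RT, washed, and assayed at 2×10⁶ cells/mL. Calcium is read ratiometrically (ex 340/em 400/490 nm) at 37°C in a stirred spectrofluorometer. Cells are pretreated with 10 µM test compound, then given 1 µM ATP to engage endogenous purinergic receptors.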
# [10] = system: uterine epithelia; test: Mouse uterine estrogenicity assay; assay type: in vivo; settings: s.c., 18 hr
# [11] = molecular target: T1, GPER (Homo sapiens, UniProt Q99527); test: ERK activation; assay type: cell-based
# T1 sequence (Q99527 whole entry, species assumed): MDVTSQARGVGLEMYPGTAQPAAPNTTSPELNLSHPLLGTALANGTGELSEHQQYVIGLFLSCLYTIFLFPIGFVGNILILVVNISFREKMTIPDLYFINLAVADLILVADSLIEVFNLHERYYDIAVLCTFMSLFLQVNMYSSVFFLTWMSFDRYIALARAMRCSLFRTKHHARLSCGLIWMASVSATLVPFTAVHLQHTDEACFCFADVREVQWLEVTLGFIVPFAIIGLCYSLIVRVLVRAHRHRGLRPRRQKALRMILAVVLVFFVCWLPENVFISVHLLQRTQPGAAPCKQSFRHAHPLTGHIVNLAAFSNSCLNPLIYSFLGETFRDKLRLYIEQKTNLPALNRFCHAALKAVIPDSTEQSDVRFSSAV
# [12] = molecular target: T1, GPER; test: PI3K activation; assay type: cell-based; settings: COS7 GPER-GFP, 1 µM G36 preincubated 20 min
# Procedure, shortened: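 COS7 cells are cotransfected (Lipofectamine2000) with GPER-GFP and PH-mRFP1, the latter at ¼ the recommended amount. […] Cells are fixed in 2% PFA and imaged by confocal microscopy for PH-mRFP1 nuclear translocation as the PI3K read-out.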
# [13] = molecular target: T1, GPER; test: Intracellular calcium mobilization in SKBr3 cells; assay type: cell-based
# Procedure, shortened: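 SKBr3 cells are loaded with 3 µM indo1-AM and 0.05% pluronic acid in HBSS for 1 h at RT, washed, and assayed at 2×10⁶ cells/mL. Calcium is read ratiometrically (ex 340 nm, em 400/490 nm) at 37°C with stirring. […] Responses are normalized to agonist plus DMSO vehicle, and IC50 is taken from the dose-response curve.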
# [14] = entire range of concentrations tested
compound,measurement,setting,value
"C[C@]12CC[C@@H]3c4ccc(O)cc4CC[C@H]3[C@@H]1CC[C@@H]2O [E2, 17β-estradiol, reference compound]",activation of PI3K (nuclear translocation of PH-RFP),[1],activate PI3K
same,activation of PI3K (nuclear translocation of PH-RFP),[2],no activation of PI3K
Brc1cc2c(cc1[C@@H]1Nc3ccccc3[C@@H]3C=CC[C@@H]31)OCO2 [G15],binding to ERβ,[3],weak binding
same,rapid signaling events via MAPK or PI3K pathways,[4],does not mediate rapid signaling events
same,inhibition of E2-induced ERE response,[5]; 1 µM compound,no significant effect
same,ERE reporter activity compared to maximal E2 response,"[5]; 1 µM, Fig. 5",~ 15%
same,inhibition of E2-induced ERE response,[5]; 10 µM compound,~ 30%
same,inhibitory effects on estrogen-induced transcription,[5]; E2 at 10 nM (data not shown),absent
same,ERE activation,"[5]; concentrations 1–10 µM, Fig. 2",15–20%
same,activation of the ERE reporter (of E2 response),"[5]; high doses (≥1 µM), 24 h, MCF-7 ERE-GFP",≤ 20%
same,binding to ERα (competition of E2-Alexa633),"[6]; highest concentration, 10 µM",weak but significant binding
same,binding to ERβ (competition of E2-Alexa633),"[7]; highest concentration, 10 µM",weak but significant binding
same,binding to ERα,[8]; high concentrations (≥10 µM),weak binding
"CC(C)c1ccc2c(c1)C1C=CCC1C(c1cc3c(cc1Br)OCO3)N2 (stereo not drawn) [G36, 4-(6-Bromo-benzo[1,3]dioxol-5-yl)-8-isopropyl-3a,4,5,9b-tetrahydro-3H-cyclopenta[c]quinoline]",inhibition of E2-mediated PI3K activation,[1]; 1 µM G36 preincubated 20 min,did not inhibit
same,inhibition of calcium mobilization by 1 µM ATP,[9],no inhibition
same,effect on proliferation compared to E2 treatment,[10]; G36 50 ug/kg with E2 10 ug/kg,significant decrease in proliferation
same,effect on proliferative response to G-1,[10]; G36 50 ug/kg with G-1 10 ug/kg,completely abrogated
same,"uterine epithelial proliferation (Ki-67 positivity), compound alone","[10]; ovariectomized C57Bl6 mice, E2 10 ug/kg, G-1 10 ug/kg, G36 50 ug/kg",no effect
same,inhibition at 10 µM,"[5]; MCF7, read-out: inhibition of E2-induced ERE response",< 5%
same,ERE response elicited,[5]; concentrations up to 1 µM,no significant ERE response
same,antagonism of E2-mediated ERE response,[5]; concentrations up to 10 µM,no ability to antagonize
same,effect on E2-induced ERK activation,"[11]; SKBr3, E2 10 nM, 1 µM antagonist pre-incubated 15 min",significant decrease
same,effect on EGF-induced ERK activation,"[11]; SKBr3, EGF 10 ng/mL, 1 µM antagonist",unchanged
same,effect on G-1-induced ERK activation,"[11]; SKBr3, G-1 10 nM, 1 µM antagonist pre-incubated 15 min",significant decrease
same,binding to ERα (competition of E2-Alexa633),[6]; [14],lacking detectable binding activity
same,inhibition of E2-induced PI3K activation,[12],effectively inhibited
same,effect on basal calcium level in cells,"[13]; 10 µM G36 alone, SKBr3",did not alter
same,IC50,"[13]; IC50, inhibition of E2-mediated calcium mobilization, SKBr3, E2 200 nM",112 nM
same,IC50,"[13]; IC50, inhibition of G-1-mediated calcium mobilization, SKBr3, G-1 200 nM",165 nM
same,binding to ERβ (competition of E2-Alexa633),[7]; [14],lacking detectable binding activity
same,activation of PI3K (nuclear translocation of PH-RFP),[2],no activation of PI3K
CC(=O)c1ccc2c(c1)C1C=CCC1C(c1cc3c(cc1Br)OCO3)N2 (stereo not drawn) [G-1],ER binding competition,[8]; 10 µM,unable to detect significant competition
same,activation of PI3K (nuclear translocation of PH-RFP),[2],no activation of PI3K
